One block for each compound: values may come before it. Calls of active or inactive are those of the source. The rule behind the calls is not given here.
What was measured:
[1] = Metabolic stability in Beagle dog hepatocytes assessed as parent compound remaining at 5 uM incubated for 3 hrs by LC-MS analysis; assay type: ADME, cell-based, Canis lupus familiaris, Hepatocyte; details: read-out: Stabilty
Summary of the method: (§1)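 Cryopreserved primary hepatocytes in suspension (CD-1 mouse, Sprague-Dawley rat, Beagle dog, human). Compound diluted from 10 mM DMSO stock to 5 μM final. Sampled at 0, 15, 60, 90 and 180 min, protein precipitated with ACN plus internal standard, supernatant analysed by LC−MS. Run in duplicate. 7-ethoxycoumarin as positive control. Hepatocyte-free medium incubations as negative control.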

Mus musculus [2] = test: Protection against Tsc1-GFAP knockout induced mortality in Balb/c mouse assessed as increase in survival rate administered orally twice a day measured post last dose; assay type: functional, organism-based
Summary of the method: (§2)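 Tsc1GFAPCKO mice (Tsc1 conditionally inactivated mainly in glia). Oral dosing from P21 at 10, 25, 50 mg/kg qd or 50 mg/kg bid, n = 7–10 per group. Controls were vehicle and a comparator at 10 mg/kg. Body weight tracked. Survival followed from P21 to death or censoring at P90, compared by log-rank test.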

[3] = Toxicity in Tsc1-GFAP knockout Balb/c mouse assessed as change in body weight at 50 to 100 mg/kg, po; assay type: organism-based; details: in vivo, dose 50-100 mg/kg
Mus musculus [4] = test: Protection against Tsc1-GFAP knockout induced mortality in Balb/c mouse assessed as increase in survival rate at 100 mg/kg, po administered as single dose; assay type: functional, organism-based
[5] = Metabolic stability in CD1 mouse hepatocytes assessed as parent compound remaining at 5 uM incubated for 3 hrs by LC-MS analysis; assay type: ADME, cell-based, Hepatocyte; details: read-out: Stabilty; summary of the method: as §1
[6] = Metabolic stability in human hepatocytes assessed as parent compound remaining at 5 uM incubated for 3 hrs by LC-MS analysis; assay type: ADME, cell-based, Hepatocyte; details: read-out: Stabilty; summary of the method: as §1
[7] = Toxicity in Tsc1-GFAP knockout Balb/c mouse assessed as survival rate administered orally once a day measured post last dose; details: in vivo, po, dose 50-100 mg/kg; summary of the method: as §2
[8] = Metabolic stability in Sprague-Dawley rat hepatocytes assessed as parent compound remaining at 5 uM incubated for 3 hrs by LC-MS analysis; assay type: ADME, cell-based, Hepatocyte; details: read-out: Stabilty; summary of the method: as §1
[9] = Toxicity in po dosed Balb/c nude mouse administered once daily for 14 days measured for 7 days starting from post last dose; assay type: organism-based; details: in vivo, time 21 day
Summary of the method: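 Nontumor-bearing female BALB/c nude mice dosed p.o. once daily for 14 days at 100, 150 or 200 mg/kg (n = 3 each), with vehicle of 20% Captisol in water (n = 1). Body weight change followed, with animals evaluated for 7 days after dosing to set the maximum tolerated dose.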

Mus musculus [10] = test: In vivo inhibition of mTORC1 signalling in C57BL/6J mouse assessed as reduction in RPS6 phosphorylation at S235/236 residue in cortex at 10 mg/kg, po incubated for 30 mins by Western blot analysis; assay type: functional, organism-based
[11] = Cmax in C57BL/6J mouse plasma at 10 mg/kg, po administered as single dose by mass spectrometry based UHPLC analysis; assay type: ADME, organism-based; design: route oral, dose 10 mg/kg
Summary of the method: (§3)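 Female C57BL/6J mice, one oral dose of 10 mg/kg in 20% Captisol; plasma and brain levels over time, n = 3 per time point (mean).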

[12] = Elimination half life in C57BL/6J mouse plasma at 10 mg/kg, po administered once a day for 4 consecutive days by mass spectrometry based UHPLC analysis; assay type: ADME, organism-based; details: time 4 day, read-out: beta t1/2 (converted)
Summary of the method: (§4)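 Female C57BL/6J mice given 10 mg/kg p.o. in 20% Captisol once daily for 4 consecutive days. Plasma and brain sampled after the final dose on day 4, n = 3 per time point.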

[13] = AUC (0 to 8 hrs) in C57BL/6J mouse plasma at 10 mg/kg, po administered as single dose by mass spectrometry based UHPLC analysis; assay type: ADME, organism-based; design: time < 8 hr, route oral, dose 10 mg/kg; summary of the method: as §3
[14] = Cmax in C57BL/6J mouse plasma at 10 mg/kg, po administered once a day for 4 consecutive days by mass spectrometry based UHPLC analysis; assay type: ADME, organism-based; design: route oral, dose 10 mg/kg, time 4 day; summary of the method: as §4
[15] = Cmax in C57BL/6J mouse brain at 10 mg/kg, po administered as single dose by mass spectrometry based UHPLC analysis; assay type: ADME, organism-based; design: route oral, dose 10 mg/kg; summary of the method: as §3
[16] = Elimination half life in C57BL/6J mouse plasma at 10 mg/kg, po administered as single dose by mass spectrometry based UHPLC analysis; assay type: ADME, organism-based; details: read-out: beta t1/2 (converted); summary of the method: as §3
[17] = Clearance in C57BL/6J mouse plasma at 10 mg/kg, po administered once a day for 4 consecutive days by mass spectrometry based UHPLC analysis; assay type: ADME, organism-based; details: time 4 day; summary of the method: as §4
[18] = Cmax in C57BL/6J mouse brain at 10 mg/kg, po administered once a day for 4 consecutive days by mass spectrometry based UHPLC analysis; assay type: ADME, organism-based; design: route oral, dose 10 mg/kg, time 4 day; summary of the method: as §4
[19] = Clearance in C57BL/6J mouse plasma at 10 mg/kg, po administered as single dose by mass spectrometry based UHPLC analysis; assay type: ADME, organism-based; summary of the method: as §3
[20] = AUC (0 to 8 hrs) in C57BL/6J mouse brain at 10 mg/kg, po administered once a day for 4 consecutive days by mass spectrometry based UHPLC analysis; assay type: ADME, organism-based; design: route oral, time 4 day, dose 10 mg/kg; summary of the method: as §4
Mus musculus [21] = test: In vivo inhibition of PI3Kalpha C57BL/6J mouse assessed as increase in plasma insulin concentration at 10 mg/kg, po measured after 8 hrs by ELISA; assay type: functional, organism-based
[22] = Elimination half life in C57BL/6J mouse brain at 10 mg/kg, po administered once a day for 4 consecutive days by mass spectrometry based UHPLC analysis; assay type: ADME, organism-based; details: time 4 day, read-out: beta t1/2 (converted); summary of the method: as §4
Mus musculus [23] = test: In vivo inhibition of PI3Kalpha in C57BL/6J mouse assessed as increase in plasma glucose concentration at 10 mg/kg, po measured after 8 hrs by glucoseoxidase-peroxide coupled colorimetric assay; assay type: functional, organism-based
[24] = Tmax in C57BL/6J mouse plasma at 10 mg/kg, po administered once a day for 4 consecutive days by mass spectrometry based UHPLC analysis; assay type: ADME, organism-based; details: time 4 day
Summary of the method: (§5)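 Female C57BL/6J mice dosed orally at 10 mg/kg in 20% Captisol, either once or once daily for 4 days with sampling after the last dose on day 4. Plasma and brain concentrations followed over time. Tmax taken from at least 3 time points.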

[25] = Tmax in C57BL/6J mouse plasma at 10 mg/kg, po administered as single dose by mass spectrometry based UHPLC analysis; assay type: ADME, organism-based; summary of the method: as §5
[26] = Tmax in C57BL/6J mouse brain at 10 mg/kg, po administered once a day for 4 consecutive days by mass spectrometry based UHPLC analysis; assay type: ADME, organism-based; details: time 4 day; summary of the method: as §5
[27] = AUC (0 to 8 hrs) in C57BL/6J mouse plasma at 10 mg/kg, po administered once a day for 4 consecutive days by mass spectrometry based UHPLC analysis; assay type: ADME, organism-based; design: route oral, time 4 day, dose 10 mg/kg; summary of the method: as §4
[28] = AUC (0 to 8 hrs) in C57BL/6J mouse brain at 10 mg/kg, po administered as single dose by mass spectrometry based UHPLC analysis; assay type: ADME, organism-based; design: time < 8 hr, route oral, dose 10 mg/kg; summary of the method: as §3
[29] = Toxicity in Tsc1-GFAP knockout Balb/c mouse assessed as change in body weight at 10 mg/kg, po; assay type: organism-based; details: in vivo
Summary of the method: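 Tsc1GFAPCKO mice dosed orally from P21 at 10, 25, 50 mg/kg or 50 mg/kg bid. Body weight tracked during the survival study; mean ± SEM.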

[30] = Tmax in C57BL/6J mouse brain at 10 mg/kg, po administered as single dose by mass spectrometry based UHPLC analysis; assay type: ADME, organism-based; summary of the method: as §5
Mus musculus [31] = test: Protection against Tsc1-GFAP knockout induced mortality in Balb/c mouse assessed as increase in survival rate at 10 mg/kg, po administered as single dose; assay type: functional, organism-based

SMILES: Nc1cc(C(F)F)c(-c2nc(N3C4CCC3COC4)nc(N3C4CCC3COC4)n2)cn1
remaining at 3 h, 5 µM [1]: > 59.9%
Activity (Mus musculus [2]): Dose-dependent effect
Activity [3]: Non-Toxic
Activity (Mus musculus [4]): Active
remaining at 3 h, 5 µM [5]: > 59.9%
remaining at 3 h, 5 µM [6]: 27.8%
Activity [7]: Dose-dependent effect
remaining at 3 h, 5 µM [8]: > 59.9%
MTD at 504 h [9]: 150 mg/kg

Cmax [11]: 3460 ng/mL
half-life [12]: 5.7 h
AUC(0-t) at 8 h [13]: 33600 ng·h/mL
Cmax [14]: 3940 ng/mL
Cmax [15]: 57 ng/mL
half-life [16]: 6.5 h
CL/F [17]: 3.75 mL/min/kg
Cmax [18]: 43 ng/mL
CL/F [19]: 4.6 mL/min/kg
AUC at 96 h [20]: 640 ng·h/mL
half-life [22]: 15.8 h
Tmax [24]: 2 h
Tmax [25]: 0.5 h
Tmax [26]: 4 h
AUC at 96 h [27]: 42300 ng·h/mL
AUC(0-t) at 8 h [28]: 804 ng·h/mL
Tmax [30]: 24 h
SMILES: CO[C@H]1C[C@@H]2CC[C@@H](C)[C@@](O)(O2)C(=O)C(=O)N2CCCC[C@H]2C(=O)O[C@H]([C@H](C)C[C@@H]2CC[C@@H](OCCO)[C@H](OC)C2)CC(=O)[C@H](C)/C=C(\C)[C@@H](O)[C@@H](OC)C(=O)[C@H](C)C[C@H](C)/C=C/C=C/C=C/1C [EVEROLIMUS]
inhibition (Mus musculus [10]): inactive
inhibition (Mus musculus [21]): inactive
inhibition (Mus musculus [23]): inactive
Activity [29]: Non-Toxic
Activity (Mus musculus [31]): Active

— ChEMBL document CHEMBL4715860 (J Med Chem, 2020)
